From ChEMBL document CHEMBL2429730, “C23 steroids from the venom of Bufo bufo gargarizans” (J Nat Prod, 2013)
The source made the active and inactive calls. The calls are words filed in the database; no cut-off is given here.

Columns and labels:
HepG2 = test: Cytotoxicity against human HepG2 cells after 24 hrs by MTT assay; format: functional, cell-based; conditions: HepG2, 24 h
[1] = Cytotoxicity against KM mouse splenic lymphocytes assessed as cell viability at 5 uM; parameters: species or system Splenic lymphocyte; conditions: read-out: Activity
In short: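 Spleens from KM mice were homogenized in PBS and centrifuged. The pellet was red-cell-lysed for 5 min (Tris-base 2.6 g/L, NH4Cl 7.47 g/L, pH 7.2), then passed through a 300-mesh sieve. The resulting lymphocytes were tested by MTT assay, and survival rate was scored at 5 μM.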

A549 = test: Cytotoxicity against human A549 cells after 24 hrs by MTT assay; format: functional, cell-based; conditions: A549, 24 h
Sus scrofa = organism: Sus scrofa; test: Inhibition of Na(+)/K(+) ATPase in pig cerebral cortex assessed as release of inorganic phosphate at 50 uM after 15 mins by colorimetric method; format: tissue-based
[2] = Cytotoxicity against KM mouse splenic lymphocytes; conditions: Splenic lymphocyte
[3] = Inhibition of Na(+)/K(+) ATPase in pig cerebral cortex assessed as release of inorganic phosphate after 15 mins by colorimetric method

Structure (SMILES)	IC50 (HepG2) [µM]	viability at 5 µM [1] [%]	IC50 (A549) [µM]	inhibition (Sus scrofa)	IC50 [2] [µM]	IC50 [3] [µM]
CC(=O)O[C@H]1C[C@]2(O)[C@@H]3CC[C@@H]4C[C@@H](O)CC[C@]4(C)[C@H]3CC[C@]2(C)[C@H]1c1ccc(=O)oc1 [BUFOTALIN]	0.5	100	0.9	–	–	–
CC(=O)O[C@H]1[C@H]2O[C@]23[C@@H]2CC[C@@H]4C[C@@H](O)CC[C@]4(C)[C@H]2CC[C@]3(C)[C@H]1c1ccc(=O)oc1 [CINOBUFAGIN]	5.5	100	6.5	–	–	–
COC(=O)CCC(=O)C1=CC=C2[C@@H]3CC[C@@H]4C[C@@H](O)CC[C@]4(C)[C@H]3CC[C@]12C	> 100	–	> 100	inactive	> 100	–
C=CC1=CO[C@]23CC[C@H]1[C@@]2(C)CC[C@H]1[C@H]3CC[C@]2(O)C[C@@H](O)CC[C@]12C	68.7	–	> 100	inactive	79.4	–
COc1cccc2c1C(=O)c1c(O)c3c(c(O)c1C2=O)C[C@@](O)(C(=O)CO)C[C@@H]3O[C@H]1C[C@H](N)[C@H](O)[C@H](C)O1 [DOXORUBICIN]	–	–	0.1	–	–	–
C=CC1=CO[C@]23C[C@H](OC(C)=O)[C@H]1[C@@]2(C)CC[C@H]1[C@H]3CC[C@@H]2C[C@@H](O)CC[C@@]21C	64.8	–	> 100	–	> 100	–
C[C@@H]1O[C@@]12[C@@H]1O[C@@H]3C[C@H]2[C@@]2(C)CC[C@H]4[C@@H](CC[C@@H]5C[C@@H](O)CC[C@@]54C)[C@@]32O1	> 100	–	> 100	–	> 100	–
C/C=C(\C=O)[C@H]1[C@@H](OC(C)=O)[C@H]2O[C@]23[C@@H]2CC[C@@H]4C[C@@H](O)CC[C@]4(C)[C@H]2CC[C@]13C	> 26.8	–	45.6	–	> 100	–
C[C@]12CC[C@H](O)C[C@H]1CC[C@@H]1[C@@H]2CC[C@]2(C)[C@@H](c3ccc(=O)oc3)C[C@H]3O[C@]132 [BUFOGENIN]	43.3	–	> 100	–	> 100	–
C[C@]12CC[C@H](O)C[C@@]1(O)CC[C@@H]1[C@@H]2CC[C@]2(C)[C@@H](c3ccc(=O)oc3)CC[C@]12O [TELOCINOBUFAGIN]	2.4	100	3	–	–	–
C[C@]12CC[C@H](O)C[C@H]1CC[C@@H]1[C@@H]2CC[C@]2(C)[C@@H](c3ccc(=O)oc3)CC[C@]12O [BUFALIN]	0.6	100	0.6	–	–	0.011
